Screening results deposited in PubChem BioAssay by The Scripps Research Institute Molecular Screening Center.
Most compounds without a hit are left out; they make up all but 4.5% or so of the library.
OX1R antag-1: antagonists of human orexin 1 receptor; AID 434989; 330,000 tested, 0.43% active; inhibition, % at 5 µM; O43613; CHO/OX1R cells, Fluo-8 calcium fluorescence, orexin A;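 active = inhibition above its plate's threshold, mean inhibition of all tested compounds on the plate plus 3 SD, cut at about 37% in these data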
TAAR1 antag: antagonists of human TAAR1 | Q96RJ0 | CHO RD-HGA16 TAAR1, Fluo-8 calcium fluorescence, antagonist | inhibition, % at 3 µM | 360,000 tested, 1.5% active | AID 624466;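 active = inhibition above a per-plate cutoff, the mean inhibition of test compounds on that plate plus 3 SD, cut at about 49% in these data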
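System: CHO RD-HGA16 cells bearing hTAAR1. Reagent: EC80 β-phenethylamine stimulus. Schedule: seeding 17-24 h prior, 75-min 37 °C, 30-min RT dye loading. Signal: Fluo-8 intracellular calcium dye fluorescence, real-time kinetic reads. Read-out: % inhibition from peak post-agonist over basal fluorescence ratio. Benchmarks: vehicle wells and EC80 agonist wells. Replicates: n of 1.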
GPR7 antag: blocks human GPR7 receptor signaling | 290,000 tested, 1.1% active | GPR7-expressing cells, fluorescence antagonist assay | P48145 | AID 1861 | inhibition, % at 4.4 µM; in the data active = inhibition above about 16%, passing the limit was not always enough;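 note: cells stimulated with the agonist NPW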
Target sequence (P48145 whole entry, looked up): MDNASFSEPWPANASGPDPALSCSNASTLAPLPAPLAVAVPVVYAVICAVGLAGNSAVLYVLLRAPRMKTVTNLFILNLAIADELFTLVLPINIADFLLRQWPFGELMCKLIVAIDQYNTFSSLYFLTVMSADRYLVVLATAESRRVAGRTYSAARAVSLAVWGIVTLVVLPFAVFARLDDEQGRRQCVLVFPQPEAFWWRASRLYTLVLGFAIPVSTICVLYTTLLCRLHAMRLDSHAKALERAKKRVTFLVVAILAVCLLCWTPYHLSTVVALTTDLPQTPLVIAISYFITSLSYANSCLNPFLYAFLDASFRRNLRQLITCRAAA
OX1R antag-2: blocks the human orexin 1 receptor; OX1R-expressing cells, FRET antagonist read-out; inhibition, % at 6.6 µM; 330,000 tested, 1.8% active; in the data active = inhibition mostly above about 38%, no sharp cut-off; inactive = mostly below about 40%
TAAR1 agonist: human TAAR1 agonism. AID 624467. activation, % at 3 µM. 360,000 tested, 0.99% active. CHO RD-HGA16 TAAR1, Fluo-8 calcium fluorescence; vehicle wells 0%, saturating PEA agonist 100%;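 active = activation above the mean activation of all test compounds in the run plus 3 SD, cut at about 38% in these data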
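System: CHO-derived RD-HGA16 cells with stable Gα16 and human TAAR1 / Times: 17-24 h plating, Fluo-8 75 min 37 °C, 30 min RT / Technique: calcium-sensitive Fluo-8 signal, excitation 470-495, emission 515-575 nm / Measure: % activation relative to PEA EC100 response / Benchmarks: DMSO and PEA EC100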
CHO parental Ca: counter-screen for OX1R antagonists: effect in parental CHO cells. parental CHO-K1, ATP-induced calcium, Fluo-8 fluorescence. inhibition, % at 5.6 µM. 330,000 tested, 0.63% active. AID 463079;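 active = inhibition above that plate's mean sample inhibition plus 3 SD, cut at about 26% in these data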
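Material: parental CHO cells / Compound: single nominal dose of 5.6 µM per compound / Signal: Fluo-8 fluorescence / Replicates: singlicate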
Of the large screens only hits and unclear results are named; the others gave an inactive call.

CCOc1cc(/C=N\NC(=O)c2ccc(C)nc2)cc([N+](=O)[O-])c1O	none
O=S(=O)(c1ccc(Br)c2nsnc12)N1CCOCC1	OX1R antag-2 40
Cc1cc(C)c(C)c(S(=O)(=O)N2CCC(C(=O)OCC(=O)N3c4ccccc4NC(=O)C3(C)C)CC2)c1C	TAAR1 antag 48.7
O=C(Nc1cccn(Cc2ccc(F)cc2)c1=O)NC1CCCCC1	TAAR1 agonist 39
O=C(O)c1ccc(Nc2nc(-c3ccccc3)cs2)cc1	TAAR1 agonist 38
COc1ccc(Cl)cc1NC(=O)CSc1nc2sccc2c(=O)[nH]1	OX1R antag-2 63
O=S(=O)(NC1CCCCCCC1)c1ccc(F)cc1	none (no result: GPR7 antag)
COCCNC(=O)C(c1ccc(F)cc1)N(Cc1ccco1)C(=O)CCC(=O)Nc1nccs1 (centres undefined)	OX1R antag-2 60
CC(C)(C)[C@@H]1CCC(=O)N(CC[C@H](Sc2ccccc2)c2ccccc2)CC1	none
COc1ccc(CCNc2nc(-c3cccnc3)nc3ccccc23)cc1OC	TAAR1 antag 63.3
O=C(Nc1cccc(NC(=O)c2nccc3ccccc23)c1)c1ccco1	OX1R antag-2 54 (no result: GPR7 antag)
CN(Cc1ccccc1F)c1cc2c(c3c1ccn3C)C1CCC2C1 (centres undefined)	none (no result: OX1R antag-1, GPR7 antag, OX1R antag-2, CHO parental Ca)
CCN(CC)CCNc1ncnc2c1[nH]c1ccc(OC)cc12	none (no result: TAAR1 antag, TAAR1 agonist)
COc1ccccc1C(CNc1ncccc1[N+](=O)[O-])N(C)C (centres undefined)	OX1R antag-2 67
COc1cc(NC(=O)c2cc3ccccc3cc2O)c(OC)cc1Cl	TAAR1 antag 49, OX1R antag-2 34, CHO parental Ca 36
CC(=O)c1sc(NC(=O)C2CCCN2S(=O)(=O)c2ccccc2F)nc1C (centres undefined)	OX1R antag-2 37 (no result: GPR7 antag)
C=CC[C@H](CC(=O)N(CCO)Cc1ccccc1)C(=O)N[C@H](COC(=O)[C@@H](CC=C)Cc1ccc(F)cc1)Cc1c[nH]c2ccccc12	TAAR1 antag 59 (no result: GPR7 antag)
CN(CC(=O)Nc1ccc(Cl)c(C(F)(F)F)c1)C(=O)c1cc(=O)c2ccccc2o1	TAAR1 agonist 45.3 (no result: GPR7 antag)
C=CCn1c2ccccc2c2nnc(SCCCn3c(=O)[nH]c4ccccc43)nc21	TAAR1 antag 56 (no result: OX1R antag-1, OX1R antag-2, CHO parental Ca)
Cc1cc(C)cc(-n2c(C)cc(/C=C3\C(=N)N4N=C(CC(C)C)SC4=NC3=O)c2C)c1	none
CN(c1cccc(NC(=O)c2ccc(C(C)(C)C)cc2)c1)S(C)(=O)=O	none
CCOc1ccc(NC(=O)CSc2ncc(-c3ccc(F)cc3)n2Cc2ccco2)cc1	none
C[C@H]1COc2cc(N3CCCC3)ccc2S(=O)(=O)N1	none (no result: OX1R antag-1, GPR7 antag, OX1R antag-2, CHO parental Ca)
Cc1cc(C)c(C(N)=O)c(Nc2cccc(Cl)c2)n1	none
O=C(NC1CCCCC1)C(c1ccco1)N(Cc1cccs1)C(=O)Cn1nnc2ccccc21 (centres undefined)	GPR7 antag 22
COc1cccc2cc(C(=O)OC3CCN(C)CC3)c(=O)oc12	none
COc1ccc(Cc2nnc(NC(=O)CSc3ccc(C)cc3)s2)cc1OC	TAAR1 antag 87, TAAR1 agonist 112
CCCC(=O)OCCNc1cc(SCc2ccco2)c2nonc2c1[N+](=O)[O-]	OX1R antag-2 68
CCn1c2ccccc2c2cc(NC(=O)c3ccc(=O)oc3)ccc21	none
Oc1ccccc1C1=NC(c2ccccc2)NC(c2ccccc2)C1 (centres undefined)	none (no result: OX1R antag-1, GPR7 antag, OX1R antag-2, CHO parental Ca)
O=C(CC(=O)N/N=C/c1ccccc1)NCc1ccccc1	none
Cc1nnc(Sc2cc(NCCCO)c([N+](=O)[O-])c3nonc23)s1	none (no result: OX1R antag-1, OX1R antag-2, CHO parental Ca)
CCOC(=O)c1c(C)[nH]c(C(C)=NNC(=O)c2cccs2)c1C	none (no result: GPR7 antag)
CN(C)c1cccc(/C=C(\C#N)c2ccccc2)c1	CHO parental Ca 38
O=C(NCc1ccccc1)[C@H]1CCCN1C(=O)[C@H]1CCCN1C(=O)N1CCCCC1	none (no result: OX1R antag-1, GPR7 antag, OX1R antag-2, CHO parental Ca)
COc1ccc([C@H]2C[C@H](O)[C@@H](n3cc(-c4ccc(F)cc4)nn3)CN2Cc2cccs2)cc1	none (no result: OX1R antag-1, GPR7 antag, OX1R antag-2, CHO parental Ca)
Cc1cc2nsnc2c(S(=O)(=O)N2CCN(C)CC2)c1C	OX1R antag-2 42
CC(=O)Nc1cccc(NC(=O)CSc2nnc3ccc(-c4ccncc4)nn23)c1	OX1R antag-2 67 (no result: GPR7 antag)
C[C@H]1CN([C@@H](C)CO)C(=O)CCCn2nncc2CO[C@H]1CN(C)S(=O)(=O)c1cccs1	none (no result: OX1R antag-1, GPR7 antag, OX1R antag-2, CHO parental Ca)
